Measured values as given in ChEMBL document CHEMBL1133544, “Formaldehyde-induced alkylation of a 2'-aminoglucose rebeccamycin derivative to both A.T and G.C base pairs in DNA” (J Med Chem, 2000).
Several values for one entry are separate records, joined by “and”; a condition that tells them apart may be missing. Equal entries are not always repeated.

Assays:
[1] = system: [poly(dA-dT)]2 (synthetic); experiment: Delta Tm value ( Tmdrug-DNA )-TmDNA ) was obtained for the covalently cross-linked compound in the absence of formaldehyde using twice of poly(dA-dT) at 0.25 M; details: in vivo
[2] = Delta Tm value (Tm(drug-DNA)-Tm(DNA)) was obtained for the covalently cross-linked compound in the absence of formaldehyde using twice of poly(dI-dC); type: ADME
How it was run: (§1)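 Drug added to nucleic acid at the stated drug/DNA ratio with no HCHO, in BPE buffer pH 7.0 (6 mM Na2HPO4, 2 mM NaH2PO4, 1 mM EDTA). DNA or polynucleotide at 20 μM nucleotide. Absorbance read at 260 nm while heating 20–100 °C at 1 °C/min. Tm taken as the midpoint of the hyperchromic transition; ΔTm = Tm(drug–DNA) − Tm(DNA). Duplicate determinations at each drug concentration.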

[3] = species: Bos taurus; experiment: Delta Tm value ( Tmdrug-DNA )-TmDNA ) was obtained for the covalently cross-linked compound in the absence of formaldehyde using calf thymus DNA at 1 M; type: ADME; details: cattle
How it was run: as §1

[4] = species: Bos taurus; experiment: Delta Tm value ( Tmdrug-DNA )-TmDNA ) was obtained for the covalently cross-linked compound in the presence of formaldehyde using calf thymus DNA at 0.1 M; type: ADME; details: cattle
How it was run: (§2)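 The preformed drug–nucleic acid complex, at the stated drug/DNA ratio, was treated with HCHO before melting. Melting was done in BPE buffer pH 7.0 with 20 μM nucleotide, monitored at 260 nm, heating 20–100 °C at 1 °C/min. Tm is the hyperchromic transition midpoint, and ΔTm is taken relative to free nucleic acid. Each drug concentration was run in duplicate.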

[5] = Delta Tm value ( Tmdrug-DNA )-TmDNA ) was obtained for the covalently cross-linked compound in the presence of formaldehyde using poly(dA-dC).poly(dG-dT) at 0.1 M; type: ADME
How it was run: as §2

[6] = Delta Tm value ( Tmdrug-DNA )-TmDNA ) was obtained for the covalently cross-linked compound in the presence of formaldehyde using twice of poly(dA-dT) at 0.05 M; type: ADME
How it was run: as §2

[7] = Delta Tm value (Tm(drug-DNA)-Tm(DNA)) was obtained for the covalently cross-linked compound in the absence of formaldehyde using twice of poly(dI-dC) at 0.25 M; type: ADME
How it was run: as §1

[8] = species: Bos taurus; experiment: Delta Tm value ( Tmdrug-DNA )-TmDNA ) was obtained for the covalently cross-linked compound in the absence of formaldehyde using calf thymus DNA at 0.5 M; type: ADME; details: cattle
How it was run: as §1

[9] = Delta Tm value ( Tmdrug-DNA )-TmDNA ) was obtained for the covalently cross-linked compound in the presence of formaldehyde using twice of poly(dA-dT) at 0.1 M; type: ADME
How it was run: as §2

[10] = species: Bos taurus; experiment: Delta Tm value ( Tmdrug-DNA )-TmDNA ) was obtained for the covalently cross-linked compound in the absence of formaldehyde using calf thymus DNA at 0.25 M; type: ADME; details: cattle
How it was run: as §1

[11] = species: Bos taurus; experiment: Delta Tm value ( Tmdrug-DNA )-TmDNA ) was obtained for the covalently cross-linked compound in the absence of formaldehyde using calf thymus DNA at 0.1 M; type: ADME; details: cattle
How it was run: as §1

[12] = system: poly(dA-dC)·poly(dG-dT) (synthetic); experiment: Delta Tm value ( Tmdrug-DNA )-TmDNA ) was obtained for the covalently cross-linked compound in the presence of formaldehyde using poly(dA-dC).poly(dG-dT); details: in vitro
[13] = Delta Tm value ( Tmdrug-DNA )-TmDNA ) was obtained for the covalently cross-linked compound in the presence of formaldehyde using twice of poly(dA-dT) at 0.25 M; type: ADME
How it was run: as §2

[14] = Delta Tm value ( Tmdrug-DNA )-TmDNA ) was obtained for the covalently cross-linked compound in the presence of formaldehyde using twice of poly(dA-dT); type: ADME
How it was run: as §2

[15] = species: Bos taurus; experiment: Delta Tm value ( Tmdrug-DNA )-TmDNA ) was obtained for the covalently cross-linked compound in the presence of formaldehyde using calf thymus DNA.; type: ADME; details: cattle
How it was run: as §2

[16] = species: Bos taurus; experiment: Delta Tm value ( Tmdrug-DNA )-TmDNA ) was obtained for the covalently cross-linked compound in the absence of formaldehyde using calf thymus DNA at 0.05 M; type: ADME; details: cattle
How it was run: as §1

[17] = species: Bos taurus; experiment: Delta Tm value ( Tmdrug-DNA )-TmDNA ) was obtained for the covalently cross-linked compound in the presence of formaldehyde using calf thymus DNA at 0.5 M; type: ADME; details: cattle
How it was run: as §2

[18] = Delta Tm value ( Tmdrug-DNA )-TmDNA ) was obtained for the covalently cross-linked compound in the presence of formaldehyde using twice of poly(dA-dT) at 0.5 M; type: ADME
How it was run: as §2

[19] = Delta Tm value ( Tmdrug-DNA )-TmDNA ) was obtained for the covalently cross-linked compound in the presence of formaldehyde using poly(dA-dC).poly(dG-dT) at 0.05 M; type: ADME
How it was run: as §2

[20] = species: Bos taurus; experiment: Delta Tm value ( Tmdrug-DNA )-TmDNA ) was obtained for the covalently cross-linked compound in the presence of formaldehyde using calf thymus DNA at 0.25 M; type: ADME; details: cattle
How it was run: as §2

[21] = Delta Tm value (Tm(drug-DNA)-Tm(DNA)) was determined for the covalently cross-linked compound in the presence of formaldehyde using calf thymus DNA at 0.05 M; type: ADME; details: cattle
How it was run: as §2

[22] = Delta Tm value ( Tmdrug-DNA )-TmDNA ) was obtained for the covalently cross-linked compound in the absence of formaldehyde using calf thymus DNA.; type: ADME; details: cattle
How it was run: as §1

[23] = Delta Tm value (Tm(drug-DNA)-Tm(DNA)) was obtained for the covalently cross-linked compound in the absence of formaldehyde using twice of poly(dI-dC) at 0.05 M; type: ADME
How it was run: as §1

[24] = system: poly(dA-dC)·poly(dG-dT) (synthetic); experiment: Delta Tm value ( Tmdrug-DNA )-TmDNA ) was obtained for the covalently cross-linked compound in the absence of formaldehyde using poly(dA-dC).poly(dG-dT); details: in vitro
[25] = species: Bos taurus; experiment: Delta Tm value ( Tmdrug-DNA )-TmDNA ) was obtained for the covalently cross-linked compound in the presence of formaldehyde using calf thymus DNA at 1 M; type: ADME; details: cattle
How it was run: as §2

[26] = system: poly(dA-dC)·poly(dG-dT) (synthetic); experiment: Delta Tm value ( Tmdrug-DNA )-TmDNA ) was obtained for the covalently cross-linked compound in the absence of formaldehyde using poly(dA-dC).poly(dG-dT) at 0.25 M; details: in vitro
[27] = system: poly(dA-dC)·poly(dG-dT) (synthetic); experiment: Delta Tm value ( Tmdrug-DNA )-TmDNA ) was obtained for the covalently cross-linked compound in the absence of formaldehyde using poly(dA-dC).poly(dG-dT) at 0.1 M; details: in vitro
[28] = Delta Tm value (Tm(drug-DNA)-Tm(DNA)) was determined for the covalently cross-linked compound in the presence of formaldehyde using twice of poly(dI-dC) at 0.25 M; type: ADME
How it was run: as §2

[29] = system: [poly(dA-dT)]2 (synthetic); experiment: Delta Tm value ( Tmdrug-DNA )-TmDNA ) was obtained for the covalently cross-linked compound in the absence of formaldehyde using twice of poly(dA-dT); details: in vivo
[30] = Delta Tm value ( Tmdrug-DNA )-TmDNA ) was obtained for the covalently cross-linked compound in the presence of formaldehyde using poly(dA-dC).poly(dG-dT) at 0.25 M; type: ADME
How it was run: as §2

[31] = Delta Tm value ( Tmdrug-DNA )-TmDNA ) was obtained for the covalently cross-linked compound in the presence of formaldehyde using twice of poly(dI-dC) at 0.05 M; type: ADME
How it was run: as §2

[32] = system: poly(dA-dC)·poly(dG-dT) (synthetic); experiment: Delta Tm value ( Tmdrug-DNA )-TmDNA ) was obtained for the covalently cross-linked compound in the absence of formaldehyde using poly(dA-dC).poly(dG-dT) at 0.05 M; details: in vitro
[33] = system: [poly(dA-dT)]2 (synthetic); experiment: Delta Tm value ( Tmdrug-DNA )-TmDNA ) was obtained for the covalently cross-linked compound in the absence of formaldehyde using twice of poly(dA-dT) at 0.1 M; details: in vivo
[34] = system: [poly(dA-dT)]2 (synthetic); experiment: Delta Tm value ( Tmdrug-DNA )-TmDNA ) was obtained for the covalently cross-linked compound in the absence of formaldehyde using twice of poly(dA-dT) at 0.05 M; details: in vivo

- Delta Tm [1]: 4.8 °C
- Delta Tm [2]: 0 °C and -1 °C
- Delta Tm [3]: 6.7 °C
- Delta Tm [4]: 11.9 °C
- Delta Tm [5]: 12.4 °C
- Delta Tm [6]: 5.9 °C
- Delta Tm [7]: 8.9 °C
- Delta Tm [8]: 6.5 °C
- Delta Tm [9]: 11.9 °C
- Delta Tm [10]: 6.7 °C
- Delta Tm [11]: 4 °C
- Delta Tm [12]: -2 °C
- Delta Tm [13]: 31 °C
- Delta Tm [14]: 0 °C
- Delta Tm [15]: 0 °C
- Delta Tm [16]: 2 °C
- Delta Tm [17]: 26.2 °C
- Delta Tm [18]: 50.8 °C
- Delta Tm [19]: 6.7 °C
- Delta Tm [20]: 22.3 °C
- Delta Tm [21]: 6 °C
- Delta Tm [22]: 0 °C
- Delta Tm [23]: 2 °C
- Delta Tm [24]: 0 °C
- Delta Tm [25]: 28.7 °C
- Delta Tm [26]: 2.9 °C
- Delta Tm [27]: 1.8 °C
- Delta Tm [28]: 10 °C
- Delta Tm [29]: 0 °C
- Delta Tm [30]: 21.2 °C
- Delta Tm [31]: 3.1 °C
- Delta Tm [32]: 1 °C
- Delta Tm [33]: 3 °C
- Delta Tm [34]: 2 °C
SMILES: COC1C(CO)OC(n2c3ccccc3c3c4c(c5c6ccccc6[nH]c5c32)C(=O)N(N)C4=O)C(N)C1O (centres undefined)
